The values that follow come from ChEMBL document CHEMBL4428023, “1,4-Dihydropyridines Active on the SIRT1/AMPK Pathway Ameliorate Skin Repair and Mitochondrial Function and Exhibit Inhibition of Proliferation in Cancer Cells” (J Med Chem, 2016).

The subject of assay [1] is Mus musculus. Kind of assay: Wound healing activity in CD1 mouse assessed as decrease in epithelial gap at 1 uM administered topically on wound everyday for 14 days by biopsy punch assay. The format is functional, organism-based. In short, it runs like this: (§1)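 Male CD1 mice, 8 weeks old, anaesthetized i.p. with medetomidine 1 mg/kg plus ketamine 75 mg/kg, then biopsy-punch wounded. Compound (1 µM) in 20 µL saline applied directly to the wound daily for 14 days; solvent-treated group as control. Epithelial gap and % wound closure followed over time.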

For assay [2], the system named is M14. Kind of assay: Antiproliferative activity against human M14 cells assessed as cell viability after 72 hrs by MTT assay. The assay is classed as functional, cell-based. The conditions noted are these: M14, 72 h. In outline:
(§2)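 Cells grown in RPMI with 10% fetal calf serum and penicillin, seeded in sextuplicate at 3 × 10^3 cells/well. After 24 h, cells were exposed 72 h to 5–200 µM. Viability was measured by MTT and expressed as treated/untreated × 100. IC50 was calculated from three independent experiments, reported as mean ± SD.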

In assay [3] the test system is Mus musculus. The assay is described as follows: Wound healing activity in CD1 mouse assessed as increased wound closure at 1 uM administered topically on wound everyday for 14 days by biopsy punch assay. The format is functional, organism-based. In short, it runs like this:
as §1

Assay [4] concerns C2C12. The assay is described as follows: Activation of AMPK/SIRT1 in mouse C2C12 cells assessed as increase in mitochondrial density at 30 uM after 16 hrs by Mitotracker Green staining-based confocal microscopy. The format is cell-based. In short, it runs like this:
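Murine C2C12 myoblasts plated on coverslips and grown overnight at 37 °C, 5% CO2. Then switched to serum-free HBSS, pH 7.4, and treated 16 h at 30 µM, alone or with 5 µM compound C or EX-527. Mitotracker Green (200 nM final) added for the last 30 min. Cells fixed in 4% paraformaldehyde, permeabilized and imaged by confocal microscopy, with settings fixed on untreated cells. Plate fluorescence also quantified.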

Assay [5] deals with HEY. The assay is described as follows: Antiproliferative activity against human HEY cells assessed as cell viability after 72 hrs by MTT assay. The assay is classed as functional, cell-based. In outline:
as §2

For assay [6], the target named is T1, NAD-dependent protein deacetylase sirtuin-1 (Homo sapiens) (UniProt Q96EB6).
T1 sequence (whole entry): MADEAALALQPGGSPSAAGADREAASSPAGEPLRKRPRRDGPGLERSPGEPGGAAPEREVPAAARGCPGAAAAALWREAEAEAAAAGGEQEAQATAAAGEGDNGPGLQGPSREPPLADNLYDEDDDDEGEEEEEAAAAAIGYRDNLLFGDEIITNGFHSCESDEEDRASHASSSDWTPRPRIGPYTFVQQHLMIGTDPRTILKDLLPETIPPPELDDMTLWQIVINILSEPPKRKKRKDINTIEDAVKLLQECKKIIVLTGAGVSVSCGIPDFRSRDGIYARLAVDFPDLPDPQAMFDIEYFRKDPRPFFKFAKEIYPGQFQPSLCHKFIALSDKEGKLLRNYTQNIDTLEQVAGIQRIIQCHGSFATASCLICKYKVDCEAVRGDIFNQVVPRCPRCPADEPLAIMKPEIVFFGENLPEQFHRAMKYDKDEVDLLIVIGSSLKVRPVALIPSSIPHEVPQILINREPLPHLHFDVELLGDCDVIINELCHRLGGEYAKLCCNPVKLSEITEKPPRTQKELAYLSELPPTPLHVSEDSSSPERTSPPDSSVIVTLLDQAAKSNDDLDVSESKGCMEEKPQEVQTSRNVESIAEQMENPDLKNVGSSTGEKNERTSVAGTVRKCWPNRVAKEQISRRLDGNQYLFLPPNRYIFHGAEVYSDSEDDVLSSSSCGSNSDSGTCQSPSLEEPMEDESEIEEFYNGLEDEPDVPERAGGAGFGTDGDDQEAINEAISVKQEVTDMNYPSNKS
The assay is described as follows: Activation of full-length GST-tagged recombinant human SIRT1 assessed as enzyme activity obtained with subtraction of intrinsic fluorescence using p53-based untagged peptide as substrate at 50 uM after 30 mins by SIRTainty assay.

Assay [7] deals with HaCaT. Kind of assay: Activation of AMPK/SIRT1 in human HaCaT cells assessed as nitric oxide production at 10 uM incubated for 1 hr in presence of compound C by DAF-2D staining-based fluorescence assay. The assay is classed as cell-based. In outline:
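HaCaT cells in DMEM with 10% FBS. DHP (10 µM) given for 1 h alone or together with 10 µM AMPK inhibitor compound C or 10 µM SIRT1 inhibitor EX-527. Intracellular NO read by flow cytometry after loading with 5 µM DAF-2D in medium (ex 485/em 538 nm). Expressed as % DAF-positive cells versus DMSO.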

Assay [8] deals with HCT-116. Kind of assay: Antiproliferative activity against human HCT116 cells assessed as cell viability after 72 hrs by MTT assay. The assay is classed as functional, cell-based. The settings on record: HCT-116, 72 h. In outline:
as §2

Assay [9] deals with A549. The assay is described as follows: Antiproliferative activity against human A549 cells assessed as cell viability after 72 hrs by MTT assay. The format is functional, cell-based. The conditions noted are these: A549, 72 h. In short, it runs like this:
as §2

Assay [10] deals with 3',5'-cyclic-AMP phosphodiesterase 4D (Homo sapiens) (UniProt Q08499). Kind of assay: Inhibition of recombinant human PDE4D assessed as phosphate release using cAMP as substrate at 50 uM after 60 mins by malachite green assay. In outline: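 Recombinant human PDE4D (20 mU) in 10 mM Tris-HCl pH 7.4 with cAMP substrate. Compounds at 50 µM in DMSO; rolipram 10 µM as positive control. Incubated 60 min at 37 °C, then phosphate release measured by malachite green absorbance at 620 nm. Mean of three determinations.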
Sequence of 3',5'-cyclic-AMP phosphodiesterase 4D (Homo sapiens) (Q08499 whole entry): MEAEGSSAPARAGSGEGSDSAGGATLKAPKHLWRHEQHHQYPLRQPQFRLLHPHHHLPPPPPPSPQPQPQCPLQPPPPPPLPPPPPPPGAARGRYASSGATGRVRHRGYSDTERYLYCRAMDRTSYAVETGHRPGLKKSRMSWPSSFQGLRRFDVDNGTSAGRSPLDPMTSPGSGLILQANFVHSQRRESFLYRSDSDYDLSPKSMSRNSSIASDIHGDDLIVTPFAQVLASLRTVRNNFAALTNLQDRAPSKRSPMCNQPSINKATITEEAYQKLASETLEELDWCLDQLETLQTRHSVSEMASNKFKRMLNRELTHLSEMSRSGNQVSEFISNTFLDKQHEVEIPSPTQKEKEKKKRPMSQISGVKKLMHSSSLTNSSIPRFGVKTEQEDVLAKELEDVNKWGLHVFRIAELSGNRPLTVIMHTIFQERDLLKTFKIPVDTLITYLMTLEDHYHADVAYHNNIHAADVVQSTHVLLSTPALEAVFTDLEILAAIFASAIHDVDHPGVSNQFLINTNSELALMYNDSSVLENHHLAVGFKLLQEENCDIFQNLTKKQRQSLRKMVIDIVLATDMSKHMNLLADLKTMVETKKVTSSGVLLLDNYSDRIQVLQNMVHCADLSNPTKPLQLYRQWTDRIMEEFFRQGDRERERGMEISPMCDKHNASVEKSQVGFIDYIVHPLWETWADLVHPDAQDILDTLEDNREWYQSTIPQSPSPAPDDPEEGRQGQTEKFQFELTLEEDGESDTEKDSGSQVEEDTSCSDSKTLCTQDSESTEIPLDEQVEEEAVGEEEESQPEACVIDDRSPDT

For assay [11], the system named is HT-29. The assay is described as follows: Antiproliferative activity against human HT-29 cells assessed as cell viability after 72 hrs by MTT assay. The format is functional, cell-based. The conditions noted are these: HT-29, 72 h. In short, it runs like this:
as §2

The test system of assay [12] is NCI-H1299. The assay is described as follows: Antiproliferative activity against human NCI-H1299 cells assessed as cell viability after 72 hrs by MTT assay. The format is functional, cell-based. The conditions noted are these: NCI-H1299, 72 h. In outline: as §2
Assay [13] addresses T1, NAD-dependent protein deacetylase sirtuin-1 (Homo sapiens). The assay is described as follows: Activation of SIRT1 in […] at 1 uM by fluorimetric assay. The settings on record: HaCaT, TDE = time-dependent effect. The assay is classed as cell-free.
Assay [14] has as its system C2C12. Kind of assay: Activation of AMPK/SIRT1 in mouse C2C12 cells assessed as increase in mitochondrial density at 30 uM after 16 hrs by Mitotracker Green staining-based confocal microscopy in presence of compound C. The assay is classed as cell-based. In outline:
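C2C12 myoblasts plated overnight, then in serum-free HBSS pH 7.4 and treated 16 h at 30 µM, alone or with 5 µM inhibitor (EX-527 or compound C). Mitotracker Green at 200 nM final was added for the last 30 min. Cells were fixed in 4% paraformaldehyde, permeabilized with Triton X-100 and imaged by confocal microscopy with fixed settings. Alternatively, mitochondrial fluorescence was quantified in plates.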

The species named for assay [15] is Cavia porcellus. Kind of assay: Potency index, ratio of potency for test compound to potency for nifedipine for inhibition of calcium channel in guinea pig ileum longitudinal smooth muscle assessed as inhibition of calcium-induced contraction. The assay is classed as tissue-based.
For assay [16], the system named is HaCaT. Kind of assay: Activation of AMPK/SIRT1 in human HaCaT cells assessed as nitric oxide production incubated for 1 hr by DAF-2D staining-based fluorescence assay. The format is cell-based. In outline:
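HaCaT keratinocytes grown in DMEM with 10% FBS and antibiotics. Cells treated 1 h (single-point 1 µM; dose-response at 5, 25, 50 µM). 5 µM DAF-2D added to complete medium. Cells then washed in PBS, trypsinized and analysed by flow cytometry for DAF fluorescence (ex 485/em 538 nm). Read-out is % DAF-positive cells relative to DMSO control.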

Activity calls are given as the source filed them. The calls are words filed in the database; no cut-off is given here.

With `CCOC(=O)C1=CN(C(=O)c2ccccc2)C=C(C(=O)OCC)C1c1ccccc1`, the outcome in assay [1], in assay [3] and in [4] was Active. Further, the IC50 in assay [2] is 153 µM; in assay [5], 143 µM; in assay [8] it was 62 µM; in assay [9], 169 µM; in assay [11] it was 80 µM; in assay [12], 125 µM. The results for the Activity in [6], in [13] and in assay [16] were 153%, “Tde” and “Dose-dependent effect”, respectively. Further, the result in [7] and in [14] was inactive. Further, the inhibition entry in [10] was “inactive”. Besides, the Ratio in assay [15] is 720.
